Type in all cases: functional, cell-based
In one test the test system is 8505C. In words: Cytotoxicity against human 8505C cells assessed as cell survival after 96 hrs by sulforhodamine B assay. In outline: (§1)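 Cells in exponential growth were seeded at densities that avoided confluence and, after 24 h, exposed to serial compound dilutions (0-30 μM, DMSO ≤0.5% final) for 96 h. Cells were then fixed with 10% TCA at 4 °C, washed with water, and stained with 0.4% SRB for about 20 min. Excess dye was removed with 1% acetic acid, bound dye was taken up in 10 mM Tris base, and absorbance was read at 570 nm.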
(In general: In SRB staining, fixed cells bind dye roughly in proportion to their protein.)

The subject of test [1] is A2780. In words: Cytotoxicity against human A2780 cells assessed as cell survival after 96 hrs by sulforhodamine B assay. The conditions noted are these: A2780, 96 h. In a few lines: as §1
Another test has as its system HT-29. In words: Cytotoxicity against human HT-29 cells assessed as cell survival after 96 hrs by sulforhodamine B assay. The conditions noted are these: HT-29, 96 h. In outline:
as §1

Test [2] is described as follows: Cytotoxicity against human 518A2 cells assessed as cell survival after 96 hrs by sulforhodamine B assay. To be noted: 518A2, 96 h. In outline: as §1
Test [3] relates to A2780. In words: Induction of apoptosis in human A2780 cells at EC90 after 48 hrs by acridine orange/propidium iodide staining-based fluorescence microscopic analysis. In outline:
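The supernatant cells were pelleted, washed in PBS, resuspended in PBS, mixed with acridine orange/propidium iodide, and examined under a fluorescence microscope, with green-fluorescent cells scored as undergoing controlled death and orange cells as necrotic.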

Another test deals with A549. Description: Cytotoxicity against human A549 cells assessed as cell survival after 96 hrs by sulforhodamine B assay. To be noted: A549, 96 h. In a few lines:
as §1

A further test relates to MCF7. In words: Cytotoxicity against human MCF7 cells assessed as cell survival after 96 hrs by sulforhodamine B assay. To be noted: MCF7, 96 h. In a few lines: as §1

The source made the active and inactive calls. The rule behind the calls is not given here.

In general, EC50 refers to the concentration at which the effect is half-maximal. In the case of `CC1(C)CC[C@]2(C(=O)NCCN3CCCC3)CC[C@]3(C)C(=CC[C@@H]4[C@@]5(C)CC[C@H](O)[C@@](C)(CO)[C@@H]5CC[C@]43C)[C@@H]2C1`, the EC50 in the test on 8505C is 1.8 µM; in the test on A2780 [1], 1.1 µM; with HT-29, 1.2 µM; in test [2], 2 µM; in the test with A549, 1.9 µM; in the test on MCF7, 3.7 µM. The result with A2780 [3] was Active.
Regarding `CC1(C)CC[C@]2(C(=O)OCc3ccc(Cl)cc3)CC[C@]3(C)C(=CC[C@@H]4[C@@]5(C)CC[C@H](O)[C@@](C)(CO)[C@@H]5CC[C@]43C)[C@@H]2C1`, the half-maximal effective concentration (EC50) with 8505C was 8.1 µM; with A2780 [1], 13 µM; in the test on HT-29, 13.5 µM; in test [2] it was 11.4 µM; in the test on A549, 9.8 µM; in the test on MCF7 it was 12.7 µM.
Consider `CC1(C)CC[C@]2(C(=O)OCCC3OCCCO3)CC[C@]3(C)C(=CC[C@@H]4[C@@]5(C)CC[C@H](O)[C@@](C)(CO)[C@@H]5CC[C@]43C)[C@@H]2C1`, for which the half-maximal effective concentration (EC50) in the test on 8505C worked out at 13.1 µM; in the test on A2780 [1], 15 µM; in the test on HT-29, 13.4 µM; in test [2] it was 11.1 µM; in the test on A549 it was 13.1 µM; in the test on MCF7, 12.7 µM.
For the compound `Cc1cccc(COC(=O)[C@]23CCC(C)(C)C[C@H]2C2=CC[C@@H]4[C@@]5(C)CC[C@H](O)[C@@](C)(CO)[C@@H]5CC[C@@]4(C)[C@]2(C)CC3)c1`, the EC50 with 8505C came out at 9.7 µM; in the test on A2780 [1] it was 13.7 µM; in the test on HT-29, 14.4 µM; in test [2], 10.9 µM; in the test on A549, 13.5 µM; in the test with MCF7 it was 13.5 µM.
Take `CC1(C)CC[C@]2(C(=O)OCc3ccc(F)cc3)CC[C@]3(C)C(=CC[C@@H]4[C@@]5(C)CC[C@H](O)[C@@](C)(CO)[C@@H]5CC[C@]43C)[C@@H]2C1`: the EC50 amounted to 6.7 µM with 8505C; 11.4 µM in the test on A2780 [1]; 11.3 µM in the test on HT-29; 10.2 µM in test [2]; 8.5 µM in the test on A549; 9.2 µM with MCF7.
Consider `CC1(C)CC[C@]2(C(=O)OCc3ccc(Br)cc3)CC[C@]3(C)C(=CC[C@@H]4[C@@]5(C)CC[C@H](O)[C@@](C)(CO)[C@@H]5CC[C@]43C)[C@@H]2C1`, for which the EC50 is 8.6 µM with 8505C; 13.2 µM in the test on A2780 [1]; 13.7 µM in the test on HT-29; 11.6 µM in test [2]; 13.5 µM with A549; 13.5 µM in the test with MCF7.
Turning to `CC1(C)CC[C@]2(C(=O)NCc3ccccc3)CC[C@]3(C)C(=CC[C@@H]4[C@@]5(C)CC[C@H](O)[C@@](C)(CO)[C@@H]5CC[C@]43C)[C@@H]2C1`, the EC50 with 8505C stood at 13.5 µM; in the test on A2780 [1] it was 11.4 µM; in the test with HT-29 it was 15.1 µM; in test [2], 13.7 µM; in the test on A549, 15.7 µM; in the test on MCF7 it was 14.6 µM.
As for `CC1(C)CC[C@]2(C(=O)NCCN3CCOCC3)CC[C@]3(C)C(=CC[C@@H]4[C@@]5(C)CC[C@H](O)[C@@](C)(CO)[C@@H]5CC[C@]43C)[C@@H]2C1`, the EC50 (with 8505C; in the test on A2780 [1]; in the test with HT-29; in test [2]; in the test on A549; in the test with MCF7) was more than 30 µM throughout.
Turning to `CC1(C)CC[C@]2(C(=O)OCc3ccccc3Br)CC[C@]3(C)C(=CC[C@@H]4[C@@]5(C)CC[C@H](O)[C@@](C)(CO)[C@@H]5CC[C@]43C)[C@@H]2C1`, the EC50 is 7.8 µM in the test with 8505C; 14.3 µM in the test on A2780 [1]; 14.3 µM with HT-29; 10.9 µM in test [2]; 13.2 µM in the test on A549; 12.7 µM in the test on MCF7.
For the compound `CC1(C)CC[C@]2(C(=O)NCCN3CCCCC3)CC[C@]3(C)C(=CC[C@@H]4[C@@]5(C)CC[C@H](O)[C@@](C)(CO)[C@@H]5CC[C@]43C)[C@@H]2C1`, the EC50 came to 3.6 µM in the test with 8505C; 1.8 µM in the test on A2780 [1]; 1.3 µM in the test with HT-29; 3.7 µM in test [2]; 2.7 µM with A549; 6.5 µM in the test on MCF7.
Consider `CC1(C)CC[C@]2(C(=O)OCc3cccc([N+](=O)[O-])c3)CC[C@]3(C)C(=CC[C@@H]4[C@@]5(C)CC[C@H](O)[C@@](C)(CO)[C@@H]5CC[C@]43C)[C@@H]2C1`, for which the concentration giving a half-maximal response (EC50) with 8505C came out at 6.6 µM; with A2780 [1], 11.9 µM; in the test on HT-29, 12 µM; in test [2], 8.1 µM; in the test with A549 it was 8.1 µM; in the test with MCF7, 8.3 µM.
For the compound `Cc1ccccc1COC(=O)[C@]12CCC(C)(C)C[C@H]1C1=CC[C@@H]3[C@@]4(C)CC[C@H](O)[C@@](C)(CO)[C@@H]4CC[C@@]3(C)[C@]1(C)CC2`, the EC50 in the test on 8505C worked out at 8.4 µM; in the test on A2780 [1], 12.9 µM; in the test with HT-29, 13.2 µM; in test [2] it was 9 µM; with A549, 12.6 µM; with MCF7, 11.3 µM.

(Values after ChEMBL document CHEMBL3632609, “Hederagenin as a triterpene template for the development of new antitumor compounds” (Eur J Med Chem, 2015).)
